# The source made the active and inactive calls. The calls are words filed in the database; no cut-off is given here.
# Experiments:
# [1] = biological target: T1, [Pyruvate dehydrogenase (acetyl-transferring)] kinase isozyme 4, mitochondrial (Homo sapiens, UniProt Q16654); test: Inhibition of PDK4 (unknown origin)
# Target sequence in this assay (Q16654 whole entry): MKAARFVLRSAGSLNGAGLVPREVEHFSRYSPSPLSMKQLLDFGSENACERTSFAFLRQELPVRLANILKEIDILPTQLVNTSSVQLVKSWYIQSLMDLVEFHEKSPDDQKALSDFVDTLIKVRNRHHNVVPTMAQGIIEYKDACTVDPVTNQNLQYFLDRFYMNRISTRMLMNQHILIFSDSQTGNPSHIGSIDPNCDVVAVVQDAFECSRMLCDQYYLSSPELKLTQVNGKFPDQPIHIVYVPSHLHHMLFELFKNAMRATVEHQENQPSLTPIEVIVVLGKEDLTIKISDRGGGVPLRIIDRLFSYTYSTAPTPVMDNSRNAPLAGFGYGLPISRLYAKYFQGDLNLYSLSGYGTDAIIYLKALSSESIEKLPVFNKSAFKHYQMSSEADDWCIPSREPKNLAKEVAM
# [2] = biological target: T1, [Pyruvate dehydrogenase (acetyl-transferring)] kinase isozyme 4, mitochondrial; test: Inhibition of PDK4 in HEK293T cells assessed as reduction in PDHE1alpha phosphorylation at Ser-293 residue by measuring phosphorylated PDHE1alpha level at 10 uM after 24 hrs by Western blot analysis; type: cell-based
# Method in brief: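 HEK293T cells grown in high-glucose DMEM with 10% FBS at 37 °C, 5% CO2. Medium renewed after 24 h, then cells exposed to compound for 24 h and lysed. 20 μg protein per lane Western blotted with antibodies to phospho-PDHE1α Ser232, Ser293 and Ser300 and to total PDHE1α. Band intensity quantified relative to control; triplicate.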
# Target sequence in this assay (Q16654 whole entry, looked up): as the sequence (Q16654 whole entry) above
# Vero = test: Cytotoxicity against African green monkey Vero cells; type: cell-based; details: Chlorocebus sabaeus
# HFL1 = test: Cytotoxicity against HFL1 cells; type: cell-based; details: Homo sapiens
# [3] = Half life in rat at 5 mg/kg, iv; type: ADME, organism-based; details: in vivo
# [4] = Cmax in rat at 10 mg/kg, po; type: ADME, organism-based; set-up: dose 10 mg/kg, route oral; details: in vivo
# Method in brief: (§1)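 Male rats given a single dose, 5 mg/kg intravenously or 10 mg/kg orally. Plasma PK parameters were reported as mean ± SD: AUCt, AUC∞, Cmax, Tmax, T1/2, CL, Vss and oral bioavailability F.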
# [5] = Half life in rat at 10 mg/kg, po; type: ADME, organism-based; details: in vivo; method in brief: as §1
# [6] = biological target: RAC-alpha serine/threonine-protein kinase (Mus musculus) (UniProt P31750); test: Increase in AKT phosphorylation at Ser-473 residue in mouse AML-12 cells at 10 uM after 24 hrs by Western blot analysis; type: cell-based
# Method in brief: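 AML12 hepatocytes challenged with palmitate, then exposed to 10 μM compound or vehicle (5 mM DCA as reference) for 24 h; p-Akt read by Western blot of cell lysates.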
# Mast cell [7] = test: Inhibition of degranulation in IgE-labeled bone marrow-derived mast cells (unknown origin) assessed as reduction in beta-hexosaminidase release preincubated for 1 hr followed by HSA stimulation and measured after 15 mins; type: functional, cell-based
# Mast cell [8] = test: Inhibition of degranulation in IgE-labeled bone marrow-derived mast cells (unknown origin) assessed as reduction in beta-hexosaminidase release by measuring absorbance at 10 uM preincubated for 1 hr followed by HSA stimulation and measured after 15 mins (reference value: 0.26 +/- 0.025); type: functional
# Mus musculus = test: Antiallergic activity in mouse model of IgE/antigen-stimulated passive cutaneous anaphylaxis assessed as Evans blue exudation at 50 mg/kg, ip administered as single dose for 1 hr treated at 24 hrs post anti-DNP IgE treatment followed by DNP-HSA/Evans blue addition and measured after 1 hr (reference value: 149 +/- 16.9 ug/ml); type: functional
# HCT-116 [9] = test: Induction of apoptosis in human HCT116 cells assessed as decrease in Bcl-XL expression at 10 to 50 uM after 24 hrs by Western blot analysis; type: functional, cell-based
# Method in brief: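 HCT116 and RKO cells given a range of compound doses for 24 h; lysates probed by Western blot for apoptosis-related proteins (p53, BAX, BCLxL).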
# HCT-116 [10] = test: Inhibition of colony formation in human HCT116 cells at 10 to 50 […] after 7 days by crystal violet staining based assay; type: functional, cell-based
# Method in brief: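 HCT116 and RKO cells seeded in 6-well plates and treated with compound for 7 days. Cells then fixed and stained with crystal violet to score colony formation.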
# HCT-116 [11] = test: Induction of apoptosis in human HCT116 cells after 24 hrs by Annexin V/propidium iodide staining based flow cytometry; type: functional, cell-based
# HCT-116 [12] = test: Induction of apoptosis in human HCT116 cells assessed as live cells at 10 uM after 24 hrs by Annexin V/propidium iodide staining based flow cytometry (reference value: 84.4%); type: functional
# HCT-116 [13] = test: Induction of apoptosis in human HCT116 cells assessed as necrotic cells at 10 uM after 24 hrs by Annexin V/propidium iodide staining based flow cytometry (reference value: 2.92%); type: functional
# HCT-116 [14] = test: Induction of apoptosis in human HCT116 cells assessed as late apoptotic cells at 25 uM after 24 hrs in presence of oxaliplatin by Annexin V/propidium iodide staining based flow cytometry (reference value: 14.2%); type: functional
# HCT-116 [15] = test: Cell cycle arrest in human HCT116 cells assessed as accumulation at G2/M phase at 10 uM after 24 hrs propidium iodide staining based flow cytometry (reference value: 22.2%); type: functional
# Method in brief: (§2)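 HCT116 and RKO cells were treated with compound alone or with oxaliplatin for 24 h before harvest. Cells were stained with propidium iodide, and DNA content was analysed by flow cytometry. Cell-cycle phase populations, including sub-G1, are given as percentages.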
# HCT-116 [16] = test: Cell cycle arrest in human HCT116 cells assessed as accumulation at sub-G1 phase at 25 uM after 24 hrs in presence of oxaliplatin propidium iodide staining based flow cytometry (reference value: 25.1%); type: functional; method in brief: as §2
# HCT-116 [17] = test: Cell cycle arrest in human HCT116 cells assessed as accumulation at G2/M phase at 25 uM after 24 hrs in presence of oxaliplatin propidium iodide staining based flow cytometry (reference value: 28.2%); type: functional; method in brief: as §2
# RKO [18] = test: Induction of apoptosis in human RKO cells assessed as early apoptotic cells at 10 uM after 24 hrs by Annexin V/propidium iodide staining based flow cytometry (reference value: 9.62%); type: functional
# RKO [19] = test: Induction of apoptosis in human RKO cells assessed as late apoptotic cells at 25 uM after 24 hrs by Annexin V/propidium iodide staining based flow cytometry (reference value: 7.42%); type: functional
# RKO [20] = test: Induction of apoptosis in human RKO cells assessed as necrotic cells at 50 uM after 24 hrs by Annexin V/propidium iodide staining based flow cytometry (reference value: 0.56%); type: functional
# RKO [21] = test: Cell cycle arrest in human RKO cells assessed as accumulation at G1/G0 phase at 10 uM after 24 hrs propidium iodide staining based flow cytometry (reference value: 39.9%); type: functional; method in brief: as §2
# RKO [22] = test: Cell cycle arrest in human RKO cells assessed as accumulation at S phase at 10 uM after 24 hrs propidium iodide staining based flow cytometry (reference value: 19.2%); type: functional
# RKO [23] = test: Cell cycle arrest in human RKO cells assessed as accumulation at G1/G0 phase at 25 uM after 24 hrs propidium iodide staining based flow cytometry (reference value: 39.9%); type: functional; method in brief: as §2
# RKO [24] = test: Cell cycle arrest in human RKO cells assessed as accumulation at S phase at 25 uM after 24 hrs propidium iodide staining based flow cytometry (reference value: 19.2%); type: functional
# RKO [25] = test: Cell cycle arrest in human RKO cells assessed as accumulation at G2/M phase at 25 uM after 24 hrs propidium iodide staining based flow cytometry (reference value: 23.3%); type: functional; method in brief: as §2
# RKO [26] = test: Cell cycle arrest in human RKO cells assessed as accumulation at G2/M phase at 50 uM after 24 hrs propidium iodide staining based flow cytometry (reference value: 23.3%); type: functional; method in brief: as §2
# RKO [27] = test: Cell cycle arrest in human RKO cells assessed as accumulation at sub-G1 phase at 25 uM after 24 hrs in presence of oxaliplatin propidium iodide staining based flow cytometry (reference value: 12%); type: functional; method in brief: as §2
# RKO [28] = test: Cell cycle arrest in human RKO cells assessed as accumulation at G2/M phase at 25 uM after 24 hrs in presence of oxaliplatin propidium iodide staining based flow cytometry (reference value: 39.2%); type: functional; method in brief: as §2
# Chain of RAC-alpha serine/threonine-protein kinase (Mus musculus) (P31750 whole entry): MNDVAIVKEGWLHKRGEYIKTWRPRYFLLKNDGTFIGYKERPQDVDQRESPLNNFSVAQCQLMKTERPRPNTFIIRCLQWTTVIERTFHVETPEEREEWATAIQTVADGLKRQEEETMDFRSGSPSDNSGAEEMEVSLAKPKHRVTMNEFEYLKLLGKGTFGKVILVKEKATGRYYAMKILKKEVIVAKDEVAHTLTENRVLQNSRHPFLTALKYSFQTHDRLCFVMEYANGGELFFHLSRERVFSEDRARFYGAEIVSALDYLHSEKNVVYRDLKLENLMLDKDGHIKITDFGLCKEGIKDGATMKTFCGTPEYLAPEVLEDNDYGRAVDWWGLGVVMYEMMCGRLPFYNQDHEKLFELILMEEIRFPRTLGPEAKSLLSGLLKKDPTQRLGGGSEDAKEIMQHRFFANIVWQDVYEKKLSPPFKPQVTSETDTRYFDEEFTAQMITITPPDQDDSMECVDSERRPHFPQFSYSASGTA
compound,measurement,setting,value
Cl.O=C1c2ccccc2C(=O)c2c1cccc2-c1cnn(C2CCNCC2)c1,IC50,[1],0.084 µM
same,fold change (FC),[2],0.18
same,IC50,Vero,36.4 µM
same,IC50,HFL1,36.5 µM
same,half-life,[3],7.06 h
same,Cmax,[4],565 ng/mL
same,half-life,[5],21.6 h
same,Activity,[6],Active
same,inhibition,Mast cell [7],Dose-dependent effect
same,OD,Mast cell [8],0.2
same,Activity,Mus musculus,49.9 µg/mL
same,Activity,HCT-116 [9],Active
same,inhibition,HCT-116 [10],Active
same,Activity,HCT-116 [11],Dose-dependent effect
same,Activity,HCT-116 [12],77.9%
same,Activity,HCT-116 [13],12.1%
same,Activity,HCT-116 [14],21.8%
same,Activity,HCT-116 [15],14.9%
same,Activity,HCT-116 [16],36%
same,Activity,HCT-116 [17],33.5%
same,Activity,RKO [18],5.2%
same,Activity,RKO [19],39.4%
same,Activity,RKO [20],0.006%
same,Activity,RKO [21],46.7%
same,Activity,RKO [22],13.8%
same,Activity,RKO [23],13.7%
same,Activity,RKO [24],6%
same,Activity,RKO [25],21.6%
same,Activity,RKO [26],2.8%
same,Activity,RKO [27],67.4%
same,Activity,RKO [28],19.2%
